“And” between values parts separate entries of the source, which are not always exact repeats. Equal values may be shown once.
Test system: Fibroblast
Test: Multiplex assay against human fibroblast
Type: toxicity, cell-based
Outline: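 Four dyes were applied at seeding to live cells: Hoechst33342, BioTracker Green Microtubule Cytoskeleton Dye, MitoTracker Red and Annexin V Alexa Fluor 680. Imaging after compound addition used a CQ1 microscope at 37°C and 5% CO2. CellPathfinder machine-learning gating then sorted cells into Hoechst high-intensity objects or normal cells, normal cells into healthy, pyknosed or fragmented nuclei, and pyknosed cells into mitotic or apoptotic, with tubulin, mitochondrial-mass and membrane-permeability phenotypes given as per cents of healthy-nucleus cells.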

[1] = 12 h, 1 µM, compound concentration 1 uM
[2] = 12 h, 10 µM, compound concentration 10 uM
[3] = 24 h, 1 µM, compound concentration 1 uM
[4] = 24 h, 10 µM, compound concentration 10 uM
[5] = 48 h, 1 µM, compound concentration 1 uM
[6] = 48 h, 10 µM, compound concentration 10 uM

Structure (SMILES): COc1ccc2[nH]c(I)c(CCNC(C)=O)c2c1 [IODOMELATONIN]
- Population Apoptotic (%) [1]: 53% and 32%
- Population Fragmented Nuclei (%) [1]: 15% and 23%
- Population Healthy Nuclei (%) [1]: 64% and 60%
- Population Hoechst High Intensity Objects (%) [1]: 2% and 5%
- Population Membrane Permeable-Phenotype (%) [1]: 4% and 7%
- Population Mitochondria Different-Phenotype (%) [1]: 4% and 3%
- Population Mitotic Cells (%) [1]: 46% and 68%
- Population Normal (%) [1]: 97% and 94%
- Population Pyknosed Nuclei (%) [1]: 19% and 15%
- Population Tubulin-Different-Phenotype (%) [1]: 28% and 33%
- Total Cell Count [1]: 137 and 173
- Population Apoptotic (%) [2]: 35% and 30%
- Population Fragmented Nuclei (%) [2]: 14% and 38%
- Population Healthy Nuclei (%) [2]: 64% and 44%
- Population Hoechst High Intensity Objects (%) [2]: 2% and 3%
- Population Membrane Permeable-Phenotype (%) [2]: 2% and 5%
- Population Mitochondria Different-Phenotype (%) [2]: 6% and 0%
- Population Mitotic Cells (%) [2]: 64% and 69%
- Population Normal (%) [2]: 97% and 96%
- Population Pyknosed Nuclei (%) [2]: 21% and 17%
- Population Tubulin-Different-Phenotype (%) [2]: 20% and 43%
- Total Cell Count [2]: 148 and 157
- Population Apoptotic (%) [3]: 62% and 57%
- Population Fragmented Nuclei (%) [3]: 16% and 26%
- Population Healthy Nuclei (%) [3]: 63% and 57%
- Population Hoechst High Intensity Objects (%) [3]: 0% and 5%
- Population Membrane Permeable-Phenotype (%) [3]: 0% and 6%
- Population Mitochondria Different-Phenotype (%) [3]: 7%
- Population Mitotic Cells (%) [3]: 37% and 42%
- Population Normal (%) [3]: 99% and 94%
- Population Pyknosed Nuclei (%) [3]: 20% and 15%
- Population Tubulin-Different-Phenotype (%) [3]: 27% and 39%
- Total Cell Count [3]: 134 and 176
- Population Apoptotic (%) [4]: 35% and 24%
- Population Fragmented Nuclei (%) [4]: 16% and 38%
- Population Healthy Nuclei (%) [4]: 58% and 41%
- Population Hoechst High Intensity Objects (%) [4]: 2% and 4%
- Population Membrane Permeable-Phenotype (%) [4]: 1% and 10%
- Population Mitochondria Different-Phenotype (%) [4]: 4% and 1%
- Population Mitotic Cells (%) [4]: 64% and 75%
- Population Normal (%) [4]: 97% and 95%
- Population Pyknosed Nuclei (%) [4]: 24% and 20%
- Population Tubulin-Different-Phenotype (%) [4]: 30% and 40%
- Total Cell Count [4]: 143 and 149
- Population Apoptotic (%) [5]: 76% and 42%
- Population Fragmented Nuclei (%) [5]: 16% and 30%
- Population Healthy Nuclei (%) [5]: 64% and 55%
- Population Hoechst High Intensity Objects (%) [5]: 3% and 4%
- Population Membrane Permeable-Phenotype (%) [5]: 0% and 5%
- Population Mitochondria Different-Phenotype (%) [5]: 4% and 0%
- Population Mitotic Cells (%) [5]: 23% and 57%
- Population Normal (%) [5]: 96% and 95%
- Population Pyknosed Nuclei (%) [5]: 18% and 13%
- Population Tubulin-Different-Phenotype (%) [5]: 22% and 40%
- Total Cell Count [5]: 147 and 163
- Population Apoptotic (%) [6]: 60% and 38%
- Population Fragmented Nuclei (%) [6]: 29% and 48%
- Population Healthy Nuclei (%) [6]: 56% and 38%
- Population Hoechst High Intensity Objects (%) [6]: 7% and 2%
- Population Membrane Permeable-Phenotype (%) [6]: 1% and 10%
- Population Mitochondria Different-Phenotype (%) [6]: 1% and 5%
- Population Mitotic Cells (%) [6]: 40% and 61%
- Population Normal (%) [6]: 92% and 98%
- Population Pyknosed Nuclei (%) [6]: 13% and 12%
- Population Tubulin-Different-Phenotype (%) [6]: 22% and 57%
- Total Cell Count [6]: 159 and 150

Structure (SMILES): COC(=O)c1ccc2c(c1)NC(=O)/C2=C(\Nc1ccc(N(C)C(=O)CN2CCN(C)CC2)cc1)c1ccccc1 [NINTEDANIB]
- Population Apoptotic (%) [1]: 16.28% and 33.33%
- Population Fragmented Nuclei (%) [1]: 16.48% and 7.77%
- Population Healthy Nuclei (%) [1]: 59.09% and 77.67%
- Population Hoechst High Intensity Objects (%) [1]: 0%
- Population Membrane Permeable-Phenotype (%) [1]: 6.73% and 3.75%
- Population Mitochondria Different-Phenotype (%) [1]: 17.31% and 10%
- Population Mitotic Cells (%) [1]: 83.72% and 66.67%
- Population Normal (%) [1]: 100%
- Population Pyknosed Nuclei (%) [1]: 24.43% and 14.56%
- Population Tubulin-Different-Phenotype (%) [1]: 38.46% and 36.88%
- Total Cell Count [1]: 176 and 206
- Population Apoptotic (%) [2]: 40.91% and 35.76%
- Population Fragmented Nuclei (%) [2]: 5.54% and 1.86%
- Population Healthy Nuclei (%) [2]: 51.47% and 66.87%
- Population Hoechst High Intensity Objects (%) [2]: 0.65% and 0%
- Population Membrane Permeable-Phenotype (%) [2]: 29.11% and 30.65%
- Population Mitochondria Different-Phenotype (%) [2]: 33.54% and 14.24%
- Population Mitotic Cells (%) [2]: 59.09% and 64.24%
- Population Normal (%) [2]: 99.35% and 100%
- Population Pyknosed Nuclei (%) [2]: 43% and 31.26%
- Population Tubulin-Different-Phenotype (%) [2]: 51.27% and 85.14%
- Total Cell Count [2]: 309 and 483
- Population Apoptotic (%) [3]: 16.22% and 30%
- Population Fragmented Nuclei (%) [3]: 15.92% and 9.59%
- Population Healthy Nuclei (%) [3]: 65.67% and 76.71%
- Population Hoechst High Intensity Objects (%) [3]: 0%
- Population Membrane Permeable-Phenotype (%) [3]: 3.79% and 3.57%
- Population Mitochondria Different-Phenotype (%) [3]: 8.33% and 10.71%
- Population Mitotic Cells (%) [3]: 83.78% and 70%
- Population Normal (%) [3]: 100%
- Population Pyknosed Nuclei (%) [3]: 18.41% and 13.7%
- Population Tubulin-Different-Phenotype (%) [3]: 31.82% and 40.48%
- Total Cell Count [3]: 201 and 219
- Population Apoptotic (%) [4]: 45.74% and 54.65%
- Population Fragmented Nuclei (%) [4]: 5.3% and 6.9%
- Population Healthy Nuclei (%) [4]: 59.09% and 71.92%
- Population Hoechst High Intensity Objects (%) [4]: 0.75% and 0%
- Population Membrane Permeable-Phenotype (%) [4]: 12.18% and 13.36%
- Population Mitochondria Different-Phenotype (%) [4]: 45.51% and 32.53%
- Population Mitotic Cells (%) [4]: 54.26% and 45.35%
- Population Normal (%) [4]: 99.25% and 100%
- Population Pyknosed Nuclei (%) [4]: 35.61% and 21.18%
- Population Tubulin-Different-Phenotype (%) [4]: 66.67% and 90.75%
- Total Cell Count [4]: 266 and 406
- Population Apoptotic (%) [5]: 21.43% and 45%
- Population Fragmented Nuclei (%) [5]: 19.15% and 12.93%
- Population Healthy Nuclei (%) [5]: 74.89% and 78.45%
- Population Hoechst High Intensity Objects (%) [5]: 0%
- Population Membrane Permeable-Phenotype (%) [5]: 0.57% and 1.65%
- Population Mitotic Cells (%) [5]: 78.57% and 55%
- Population Normal (%) [5]: 100%
- Population Pyknosed Nuclei (%) [5]: 5.96% and 8.62%
- Population Tubulin-Different-Phenotype (%) [5]: 23.86% and 42.31%
- Total Cell Count [5]: 235 and 232
- Population Apoptotic (%) [6]: 60.29% and 65.38%
- Population Fragmented Nuclei (%) [6]: 8.47% and 8.93%
- Population Healthy Nuclei (%) [6]: 64.11% and 83.57%
- Population Hoechst High Intensity Objects (%) [6]: 0%
- Population Membrane Permeable-Phenotype (%) [6]: 9.43% and 8.97%
- Population Mitochondria Different-Phenotype (%) [6]: 44.65% and 33.45%
- Population Mitotic Cells (%) [6]: 39.71% and 34.62%
- Population Normal (%) [6]: 100%
- Population Tubulin-Different-Phenotype (%) [6]: 58.49% and 91.72%
- Total Cell Count [6]: 248 and 347

Reference: ChEMBL document CHEMBL5724801, “EUbOPEN Chemogenomics Library - Multiplex” (2024)
